The results in this text go back to ChEMBL document CHEMBL1137748, “Design, synthesis and characterization of novel 2-(2,4-disubstituted-thiazole-5-yl)-3-aryl-3H-quinazoline-4-one derivatives as inhibitors of NF-kappaB and AP-1 mediated transcription activation and as potential anti-inflammatory agents” (Eur J Med Chem, 2009).

For experiment [1], the system named is HEK293. Description: Inhibition of NF-kappaB expressed in HEK293 cells assessed as inhibition of TNF-alpha-induced transcriptional activation at 10 uM treated 24 hrs before TNFalpha challenge measured after 20 to 24 hrs by luciferase assay relative to control. Format: cell-based. In short, it runs like this:
(§1)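 HEK/NF-κB cells stably carrying an NF-κB response element driving luciferase. Plated at 5×10^4 cells/well and held 24 h at 37 °C, 5% CO2. Compounds in 0.1% DMSO were added to replicate wells for 24 h, then TNF-α was added and cells were incubated 20–24 h. Bright-Glo lysis/substrate was added and luminescence read. The replicate mean was normalized to the maximal control.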

Experiment [2] concerns the target Transcription factor Jun (Homo sapiens) (UniProt P05412). Kind of experiment: Inhibition of AP1 expressed in HEK293 cells assessed as inhibition of PMA-induced transcriptional activation at 10 uM treated 24 hrs before PMA challenge measured after 20 to 24 hrs by luciferase assay relative to control.
Experiment [3] relates to Rattus norvegicus. Kind of experiment: Antiinflammatory activity in Sprague-Dawley rat assessed as protection against carrageenan-induced paw edema at 50 mg/kg, po administered 1 hr before carrageenan challenge measured after 3 hrs relative to control. Format: functional. In short, it runs like this:
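Sprague-Dawley rats of either sex, 150–250 g, fasted 18 h, n = 4 per group, each group run against a vehicle control. Dosed orally at 50 mg/kg in freshly made 0.2% agar suspension. One hour later, 0.1 ml of 1% carrageenan in saline was injected subplantar into the right hind paw. Paw volume was read by plethysmometer at 3 h. % protection = (control − test)/control × 100.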
In general terms: The carrageenan paw model is a standard test of acute inflammation.

Experiment [4] is described as follows: Inhibition of NF-kappaB expressed in HEK293 cells assessed as inhibition of TNF-alpha-induced transcriptional activation treated 24 hrs before TNFalpha challenge measured after 20 to 24 hrs by luciferase assay. The experiment is classed as cell-based. In short, it runs like this:
as §1

Chain of Transcription factor Jun (Homo sapiens) (P05412 whole entry): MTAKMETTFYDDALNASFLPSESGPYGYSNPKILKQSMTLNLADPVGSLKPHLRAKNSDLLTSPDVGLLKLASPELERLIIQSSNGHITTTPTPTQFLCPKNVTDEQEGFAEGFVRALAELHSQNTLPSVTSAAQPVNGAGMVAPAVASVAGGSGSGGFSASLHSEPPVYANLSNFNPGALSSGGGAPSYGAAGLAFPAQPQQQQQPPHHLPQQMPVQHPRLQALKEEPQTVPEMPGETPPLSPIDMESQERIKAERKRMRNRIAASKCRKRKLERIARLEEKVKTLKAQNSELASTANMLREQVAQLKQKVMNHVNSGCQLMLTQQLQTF

Turning to `Nc1nc(Nc2ccc(Cl)cc2)sc1-c1nc2ccccc2c(=O)n1-c1ccc(Cl)cc1`, the inhibition in experiment [1] and in experiment [2] was 0% in each case. For the same compound, in experiment [3], the Activity came to 37%.

Consider `O=c1c2ccccc2nc(-c2sc(Nc3ccc(Cl)cc3)nc2-c2ccccc2)n1-c1ccccc1`, for which the inhibition was determined as 0% in experiment [1] and 27% in experiment [2].

With `CNc1nc(C)c(-c2nc3ccccc3c(=O)n2-c2ccccc2C)s1`, the inhibition in experiment [1] amounted to 16%; in experiment [2], 67%. For the same compound, in experiment [3], the Activity stood at 35%.

Consider `CNc1nc(C)c(-c2nc3ccccc3c(=O)n2-c2ccc(Cl)cc2)s1`, for which the inhibition in experiment [1] was determined as 93%; in experiment [2], 82%. Besides, the IC50 in experiment [4] came to 3.3 µM. Further, the Activity in experiment [3] turned out to be 71%.

On to `Cc1cccc(-n2c(-c3sc(Nc4ccc(Cl)cc4)nc3C)nc3ccccc3c2=O)c1`, for which the inhibition in experiment [1] came to 2%; in experiment [2], 39%.

Take `CNc1nc(-c2ccccc2)c(-c2nc3ccccc3c(=O)n2-c2ccc(C(C)=O)cc2)s1`: the inhibition was found to be 4% in experiment [1] and 15% in experiment [2].

In the case of `Cc1ccccc1-n1c(-c2sc(Nc3ccc(Cl)cc3)nc2-c2ccccc2)nc2ccccc2c1=O`, the inhibition in experiment [1] came to 27%; in experiment [2], 32%. For the same compound, the Activity in experiment [3] is given as 51%.

On to `Cc1ccccc1-n1c(-c2sc(Nc3ccc(Cl)cc3)nc2C)nc2ccccc2c1=O`, for which the Activity in experiment [3] came to 45%.

As for `CNc1nc(C)c(-c2nc3ccccc3c(=O)n2-c2ccc(C(C)=O)cc2)s1`, the inhibition was 71% in experiment [1] and 0% in experiment [2]. For the same compound, the IC50 in experiment [4] is 5.5 µM. For the same compound, the Activity in experiment [3] is given as 42%.

Turning to `CNc1nc(C)c(-c2nc3ccccc3c(=O)n2-c2cccc(C)c2)s1`, the inhibition worked out at 10% in experiment [1] and 20% in experiment [2].

Turning to `Cc1ccccc1-n1c(-c2sc(Nc3ccccc3)nc2C)nc2ccccc2c1=O`, the inhibition was found to be 21% in experiment [1] and 60% in experiment [2]. For the same compound, in experiment [3], the Activity was determined as 42%.

With `Cc1ccc(Nc2nc(-c3ccccc3)c(-c3nc4ccccc4c(=O)n3-c3ccc(Cl)cc3)s2)cc1`, the inhibition in experiment [1] and in experiment [2] was 0% throughout.

Turning to `CC(=O)c1ccc(-n2c(-c3sc(Nc4ccc(Cl)cc4)nc3N)nc3ccccc3c2=O)cc1`, the inhibition worked out at 12% in experiment [1] and 2% in experiment [2]. Further, the Activity in experiment [3] is reported as 53%.

Consider `Cc1nc(Nc2ccc(Cl)cc2)sc1-c1nc2ccccc2c(=O)n1-c1ccc(Cl)cc1`, for which the inhibition in experiment [1] turned out to be 96%; in experiment [2], 84%. Also, the concentration for half-maximal inhibition (IC50) in experiment [4] worked out at 3.3 µM. Further, the Activity in experiment [3] amounted to 38%.

As for `CC(=O)c1ccc(-n2c(-c3sc(Nc4ccccc4)nc3C)nc3ccccc3c2=O)cc1`, the inhibition was 15% in experiment [1] and 7% in experiment [2].

Take `Cc1nc(Nc2ccc(Cl)cc2)sc1-c1nc2ccccc2c(=O)n1-c1ccccc1`: the inhibition in experiment [1] and in experiment [2] was 0% each time. Also, the Activity in experiment [3] came to 4%.

As to `Cc1nc(Nc2ccccc2)sc1-c1nc2ccccc2c(=O)n1-c1ccccc1Cl`, the inhibition was 6% in experiment [1] and 21% in experiment [2].

For `Cc1nc(Nc2ccc(Cl)cc2)sc1-c1nc2ccccc2c(=O)n1-c1ccccc1Cl`, the inhibition in experiment [1] was 60%; in experiment [2], 21%. Further, in experiment [3], the Activity is reported as 58%.

Take `O=c1c2ccccc2nc(-c2sc(Nc3ccc(Cl)cc3)nc2-c2ccccc2)n1-c1ccccc1Cl`: the inhibition in experiment [1] came to 24%; in experiment [2], 0%. For the same compound, in experiment [3], the Activity is 61%.

As for `Cc1nc(Nc2ccccc2)sc1-c1nc2ccccc2c(=O)n1-c1ccccc1`, the figures for the inhibition in experiment [1] and in experiment [2] were 25% and 16%, respectively. For the same compound, in experiment [3], the Activity amounted to 12%.

`Cc1nc(Nc2ccccc2)sc1-c1nc2ccccc2c(=O)n1-c1ccc(Cl)cc1`: the inhibition in experiment [1] came out at 79%; in experiment [2], 9%. Also, the IC50 in experiment [4] worked out at 5.5 µM. Further, the Activity in experiment [3] amounted to 72%.

Take `CC(=O)c1ccc(-n2c(-c3sc(Nc4ccc(Cl)cc4)nc3-c3ccccc3)nc3ccccc3c2=O)cc1`: the inhibition was 0% in experiment [1] and 31% in experiment [2]. Also, the Activity in experiment [3] came out at 23%.

Consider `Cc1ccc(-n2c(-c3sc(Nc4ccc(Cl)cc4)nc3C)nc3ccccc3c2=O)cc1`, for which the inhibition in experiment [1] came to 12%; in experiment [2], 2%. Also, in experiment [3], the Activity was found to be 37%.

With `COc1ccc(-n2c(-c3sc(Nc4ccc(Cl)cc4)nc3C)nc3ccccc3c2=O)cc1`, the inhibition in experiment [1] and in experiment [2] was 0% throughout. Besides, the Activity in experiment [3] is 5%.

Regarding `CC(=O)c1ccc(-n2c(-c3sc(Nc4ccc(Cl)cc4)nc3C)nc3ccccc3c2=O)cc1`, the inhibition in experiment [1] came to 0%; in experiment [2], 2%. Besides, the Activity in experiment [3] was found to be 13%.

With `COc1ccccc1-n1c(-c2sc(Nc3ccc(Cl)cc3)nc2C)nc2ccccc2c1=O`, the Activity in experiment [3] was determined as 27%.

The inhibition is the drop in the measured response relative to a control, in per cent. For orientation: IC50 means the midpoint of a concentration-inhibition curve.
